MEKK2 mut-MEK5: MEK5 binding signal on mutant MEKK2 PB1, primary screen, biochemical, multiplex bead flow cytometry, Alexa488-MEK5. percent response, % at 10 µM. 0.35% of 290,000 active. AID 1530, 2009. Alexa488-MEK5 binding to MEKK2 mutant; in the data active = percent response above about 24%, passing the limit was not always enough
Rce1 inh: yeast Rce1p protease inhibitors, primary screen, biochemical, fluorescence, cell-free homogeneous | 0.27% of 290,000 active | calls only | yeast membranes, quenched prenylated peptide cleavage fluorescence | CAAX prenyl protease 2 (Saccharomyces cerevisiae (strain ATCC 204508 / S288c)), Q03530 | AID 2563, 2010;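 active = fall in fluorescence gain of 50% or more versus controls, with final raw signal at or below 3038400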;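 note: plate controls were neutral control wells for no effect and wells lacking membranes for full effect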
MEKK2wt PB1 HTS: modulators of MEK5 binding to wildtype MEKK2, primary screen, biochemical, multiplex bead flow cytometry, Alexa488-MEK5. Mitogen-activated protein kinase kinase kinase 2 (Homo sapiens), Q9Y2U5. Alexa488-MEK5 binding to MEKK2 WT; actives lie on both sides. binding response (% of control), % at 10 µM. 1.1% of 290,000 active; in the data active = binding response below about 67% or above about 130%
MEKK3 PB1 HTS: modulators of MEKK3-MEK5 PB1 binding, primary screen, biochemical, wildtype MEKK3, multiplex bead flow cytometry, Alexa488-MEK5; bead-based flow cytometry, Alexa488-MEK5 binding to MEKK3; actives lie on both sides; 0 = blocked by unlabeled MEK5, 100 = vehicle; binding response (% of control), % at 10 µM; 1.4% of 290,000 active; AID 1529, 2009;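 active = binding response more than 3 SD above or below the average of its plate-row segment, actives on both sides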;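 note: Alexa488 bead fluorescence after subtracting the streptavidin-only scavenger bead signal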
Target sequence (Q99759 whole entry, looked up): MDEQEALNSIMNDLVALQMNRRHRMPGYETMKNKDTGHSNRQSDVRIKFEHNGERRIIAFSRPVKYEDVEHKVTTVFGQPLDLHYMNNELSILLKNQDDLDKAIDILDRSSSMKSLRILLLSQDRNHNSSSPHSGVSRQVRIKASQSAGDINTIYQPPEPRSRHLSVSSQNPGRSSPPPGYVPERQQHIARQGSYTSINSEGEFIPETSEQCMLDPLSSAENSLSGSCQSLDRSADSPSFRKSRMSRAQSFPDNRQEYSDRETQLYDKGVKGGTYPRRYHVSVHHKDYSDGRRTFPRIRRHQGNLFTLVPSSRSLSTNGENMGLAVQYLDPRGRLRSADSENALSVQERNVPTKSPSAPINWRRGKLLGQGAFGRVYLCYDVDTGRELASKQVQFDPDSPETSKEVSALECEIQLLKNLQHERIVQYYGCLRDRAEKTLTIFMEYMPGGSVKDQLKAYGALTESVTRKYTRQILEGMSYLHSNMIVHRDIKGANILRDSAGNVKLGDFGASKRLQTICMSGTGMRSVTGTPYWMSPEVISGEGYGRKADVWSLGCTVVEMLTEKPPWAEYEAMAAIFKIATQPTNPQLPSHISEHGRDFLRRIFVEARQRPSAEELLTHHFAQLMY
UCH37 inh: inhibitors of human UCH37 deubiquitinase, primary screen, biochemical, Ub-AMC cleavage, fluorescence | 0.33% of 330,000 active | Ubiquitin carboxyl-terminal hydrolase isozyme L5 (Homo sapiens), Q9Y5K5 | inhibition, % (no concentration beside the values) | purified proteasome/UCH37;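 active = mean inhibition over replicate wells above about 20%, limit read from the data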;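 note: 0% = compound-free wells with enzyme and 100% = wells lacking proteasome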
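Material: Human UCH37 enzyme supplied as purified proteasome complex | Schedule: 30 min compound-proteasome preincubation then 25 min substrate reaction, room temperature | Detection: AMC fluorescence from Ub-AMC cleavage, excitation 355 nm, emission 460 nm | Benchmarks: Wells without proteasome as full block, compound-free enzyme plus substrate as uninhibited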
T cell HTS: modulators of CD8 T cell-vesicle binding, primary screen, mouse 2C CD8+ T cells, flow cytometry. 0.068% of 330,000 active. response (vesicle binding), % at 7 µM. 2C CD8+ T cell-vesicle binding; stronger effect = lower value. AID 2052, 2009;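 active = response, share of CD8 T cells binding vesicles, and their 90th percentile fluorescence all below set limits, cut at about 80% in these data, passing the limit was not always enough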;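 note: values below 100% mean blocked vesicle binding to the CD8+ T cells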
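System: murine 2C transgenic CD8+ T lymphocytes; also added: QL9-loaded Drosophila micro-vesicles; times: binding 1.5 h at 37 °C; measured by: flow cytometry, PE anti-B7-1 (FL2) versus Alexa647 anti-CD8 (FL8), PFA-fixed; control set: Peptide-free naked vesicles (low) and QL9 vesicles with 0.7% DMSO vehicle (high)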
MEKK2wt confirm: modulators of MEK5 binding to wildtype MEKK2, confirmation, biochemical, single concentration, multiplex bead flow cytometry; 2.4% of 5,900 active; Alexa488-MEK5 binding to MEKK2 WT; actives lie on both sides; binding response (% of control), % at 10 µM; AID 1892, 2009; shares compounds with MEKK3 PB1 HTS; in the data active = binding response below about 16% or above about 210%; inactive = in between
MEKK2mut confirm: mutant MEKK2 PB1-MEK5 binding signal retest – biochemical, single concentration, multiplex bead flow cytometry, confirmation | percent response, % at 10 µM | Alexa488-MEK5 binding to MEKK2 mutant | AID 1893, 2009 | 2% of 5,900 active | shares compounds with MEKK3 PB1 HTS; in the data active = percent response mostly above about 71%, no sharp cut-off; inactive = mostly below about 38%;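 note: higher means compound restores mutant binding toward wildtype level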
MEKK3 confirm: MEKK3 wild-type PB1 binding to MEK5, inhibitors, confirmation, biochemical, bead multiplex flow cytometry, single concentration, wildtype. shares compounds with MEKK3 PB1 HTS. Alexa488-MEK5 binding to MEKK3; stronger effect = lower value. binding response (% of control), % at 10 µM. 1.8% of 5,900 active. AID 1894, 2009;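 active = binding response below 72% of control, or above a set upper limit, though filed actives all read lower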;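 note: 100% = DMSO only wells and 0% = binding blocked by excess unlabeled MEK5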
* = called active by the depositor; [ ] = another dose, or the depositor's remark. Compounds with a hit are over-represented: about 2.5% of the library has one in this group of screens.

Screening O=C(O)c1ccccc1-c1ccccc1C(=O)Nc1ccc2c(c1)CCC2 returned MEKK2 mut-MEK5 3.0, Rce1 inh inactive, MEKK2wt PB1 HTS 105.0, MEKK3 PB1 HTS 101.0, UCH37 inh 1.6 and T cell HTS 189.7.
Screening CC(CC(=O)Nc1cccc(Cl)c1Cl)=NNC(=O)c1ccccc1N returned UCH37 inh -168.6.
CCN1CCN(S(=O)(=O)c2ccc3ccccc3c2)CC1 was read as MEKK2 mut-MEK5 -20.0, Rce1 inh inactive, MEKK2wt PB1 HTS 67.0, MEKK3 PB1 HTS 50.0*[inhibitor], UCH37 inh -0.4, T cell HTS 302.2, MEKK2wt confirm 104.0, MEKK2mut confirm 2.0 and MEKK3 confirm 101.0.
For CC(C)(C)OC(=O)N1CCC(c2cc(=O)n3[nH]cc(C(=O)Nc4ccc(F)c(Cl)c4)c3n2)CC1 the results were MEKK2 mut-MEK5 19.0, Rce1 inh active, MEKK2wt PB1 HTS 97.0, MEKK3 PB1 HTS 129.0*, UCH37 inh -3.4, T cell HTS 448.9, MEKK2wt confirm 97.0, MEKK2mut confirm -1.0 and MEKK3 confirm 101.0.
For O=C(O)c1ccc(N2C(=O)c3cccnc3C2=O)cc1 the results were MEKK2 mut-MEK5 -4.0, Rce1 inh inactive, MEKK2wt PB1 HTS 97.0, MEKK3 PB1 HTS 98.0, UCH37 inh 1.5 and T cell HTS 157.0.
Cc1c(CN2CCC(CO)(Cc3cccc(C(F)(F)F)c3)CC2)c2ccccc2n1C was read as MEKK2 mut-MEK5 44.0, Rce1 inh inactive, MEKK2wt PB1 HTS 165.0*, MEKK3 PB1 HTS 108.0, UCH37 inh 2.4, T cell HTS 199.4, MEKK2wt confirm 137.0, MEKK2mut confirm 11.0 and MEKK3 confirm 99.0.
For O=C(c1nn(-c2ccccc2)c(=O)c2ccccc12)N1CCN(c2ccccn2)CC1 the results were MEKK2 mut-MEK5 -5.0, Rce1 inh inactive, MEKK2wt PB1 HTS 78.0, MEKK3 PB1 HTS 66.0*[inhibitor], UCH37 inh 2.4, T cell HTS 213.9, MEKK2wt confirm 102.0, MEKK2mut confirm 1.0 and MEKK3 confirm 99.0.
Cc1ccccc1NC(NC(=O)c1cccnc1)C(Cl)(Cl)Cl (stereo not given) was read as MEKK2 mut-MEK5 3.0, Rce1 inh inactive, MEKK2wt PB1 HTS 107.0, MEKK3 PB1 HTS 132.0*, UCH37 inh 0.0, T cell HTS 205.7, MEKK2wt confirm 101.0, MEKK2mut confirm -3.0 and MEKK3 confirm 99.0.
Cc1sc(NN=Cc2cccs2)nc1-c1ccccc1 was read as UCH37 inh 2.6.
Cc1csc(C(=NO)c2csc(C)n2)n1 was read as UCH37 inh 1.5.
Screening COc1ccc(-c2cn[nH]c2-c2ccc(OCc3ccc(F)cc3)cc2O)cc1OC returned MEKK2 mut-MEK5 -9.0, Rce1 inh inactive, MEKK2wt PB1 HTS 100.0, MEKK3 PB1 HTS 102.0, UCH37 inh 7.7 and T cell HTS 157.8.
For CC(=NNc1nc2ccccc2[nH]1)c1ccc(Cl)s1 the results were UCH37 inh -43.7.
For COc1cc2[nH]c(=O)n(CCCC(=O)N3CC=C(c4ccccc4)CC3)c(=O)c2cc1OC the results were MEKK2 mut-MEK5 10.0, Rce1 inh inactive, MEKK2wt PB1 HTS 120.0, MEKK3 PB1 HTS 127.0*, UCH37 inh -9.1, T cell HTS 274.3, MEKK2wt confirm 105.0, MEKK2mut confirm 4.0 and MEKK3 confirm 104.0.
For O=C1CCCC2=C1C(c1ccc(Br)cc1)c1c([nH]c(=S)[nH]c1=O)N2 (stereo not given) the results were MEKK2 mut-MEK5 -8.0, Rce1 inh inactive, MEKK2wt PB1 HTS 97.0, MEKK3 PB1 HTS 97.0, UCH37 inh 1.8 and T cell HTS 418.7.
`Cc1[nH]n(-c2ccc([N+](=O)[O-])cc2)c(=O)c1C=NCCN1CCN(C(=O)c2ccc(F)cc2)CC1` gave Rce1 inh inactive, UCH37 inh -0.6 and T cell HTS 420.3.
For CC12CN3CCN(CC(C3)C1=NN=C1C3CN4CCN(C3)CC1(C)C4)C2 the results were UCH37 inh 4.3.
O=C(CN1CCCCC1)NN=Cc1cccc(C(F)(F)F)c1 was read as UCH37 inh -0.4.
Screening CC(CCC12CC3CC(CC(C3)C1)C2)=NNC(N)=S returned UCH37 inh 3.7.
Screening COc1ccc(N2CCN(CCCNC(=O)c3cc4sccc4n3C)CC2)cc1 returned MEKK2 mut-MEK5 18.0, Rce1 inh inactive, MEKK2wt PB1 HTS 148.0*, MEKK3 PB1 HTS 108.0, UCH37 inh 3.4, T cell HTS 205.9, MEKK2wt confirm 126.0, MEKK2mut confirm 22.0 and MEKK3 confirm 108.0.
For CN(CC(=O)NCCc1ccc(F)cc1)Cc1cccc(Cl)c1 the results were MEKK2 mut-MEK5 -28.0, Rce1 inh inactive, MEKK2wt PB1 HTS 6.0*[inhibitor], MEKK3 PB1 HTS 5.0*[inhibitor], UCH37 inh 4.4, T cell HTS 239.3, MEKK2wt confirm 108.0, MEKK2mut confirm 9.0 and MEKK3 confirm 108.0.
`Nc1ccccc1SC1CC(=O)N(c2ccccc2Cl)C1=O` (stereo not given) gave MEKK2 mut-MEK5 -24.0, Rce1 inh inactive, MEKK2wt PB1 HTS 59.0, MEKK3 PB1 HTS 49.0*[inhibitor], T cell HTS 26.7, MEKK2wt confirm 101.0, MEKK2mut confirm 7.0 and MEKK3 confirm 102.0.
CC(=O)OC(C(=O)NC1CCCCC1)c1ccncc1 (stereo not given) was read as MEKK2 mut-MEK5 -15.0, Rce1 inh inactive, MEKK2wt PB1 HTS 83.0, MEKK3 PB1 HTS 75.0*[inhibitor], UCH37 inh 1.0, T cell HTS 188.1, MEKK2wt confirm 98.0, MEKK2mut confirm -5.0 and MEKK3 confirm 101.0.

Screening data: PubChem, several laboratories
